Source: ChEMBL document CHEMBL1275598, “In vitro activity of ceftaroline against community-associated methicillin-resistant, vancomycin-intermediate, vancomycin-resistant, and daptomycin-nonsusceptible Staphylococcus aureus isolates” (2010)

Experiments:
Assay type in all cases: functional
Staphylococcus aureus [1] = assay: Antimicrobial activity against vancomycin-intermediate Staphylococcus aureus assessed as susceptible isolates by microdilution method
Method in brief: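 CLSI broth microdilution in cation-adjusted Mueller-Hinton broth. MIC is the lowest concentration well with no visible growth, read by eye. Isolates were classed susceptible from CLSI breakpoints. S. aureus ATCC 29213 and E. faecalis ATCC 29212 were used as MIC control strains.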

Staphylococcus aureus [2] = assay: Antimicrobial activity against vancomycin intermediate Staphylococcus aureus NRS-22 expressing SCCmec type 2 element by microdilution method
Method in brief: (§1)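 MIC by broth microdilution in cation-adjusted Mueller-Hinton broth, following CLSI guidelines; antibiotic powders reconstituted per CLSI. Read visually as the lowest drug concentration well with no visible growth. S. aureus ATCC 29213 and E. faecalis ATCC 29212 served as control strains. CA-MRSA: hospital patients culture-positive within 48 h of admission. DNSSA: patient blood isolates. VISA: obtained from the NARSA program.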

Staphylococcus aureus [3] = assay: Antimicrobial activity against vancomycin intermediate Staphylococcus aureus NRS-19 expressing SCCmec type 2 element by microdilution method; method in brief: as §1
Staphylococcus aureus [4] = assay: Antimicrobial activity against vancomycin-resistant Staphylococcus aureus assessed as susceptible isolates by microdilution method
Method in brief: (§2)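 CLSI broth microdilution MICs in cation-adjusted Mueller-Hinton broth, read visually as the lowest concentration with no visible growth. Percent of isolates classed susceptible or resistant was assigned using CLSI breakpoints.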

Staphylococcus aureus [5] = assay: Antimicrobial activity against vancomycin intermediate Staphylococcus aureus NRS-4 expressing SCCmec type 2 element by microdilution method; method in brief: as §1
Staphylococcus aureus [6] = assay: Antimicrobial activity against vancomycin intermediate Staphylococcus aureus NRS-24 expressing SCCmec type 2 element by microdilution method; method in brief: as §1
Staphylococcus aureus [7] = assay: Antimicrobial activity against vancomycin-intermediate Staphylococcus aureus by microdilution method
Method in brief: (§3)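 Broth microdilution per CLSI in cation-adjusted Mueller-Hinton broth. Antibiotic powders were reconstituted per CLSI. The MIC was read visually as the lowest drug concentration with no visible growth. S. aureus ATCC 29213 and E. faecalis ATCC 29212 served as control strains. VISA and VRSA isolates came from the NARSA program.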

Staphylococcus aureus [8] = assay: Antimicrobial activity against vancomycin intermediate Staphylococcus aureus NRS-403 expressing SCCmec type 2 element by microdilution method; method in brief: as §1
Staphylococcus aureus [9] = assay: Antimicrobial activity against community-acquired methicillin-resistant Staphylococcus aureus assessed as resistant isolates by microdilution method
Method in brief: (§4)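 MICs by CLSI broth microdilution in cation-adjusted Mueller-Hinton broth, read visually as the lowest concentration with no visible growth. Percentages of susceptible or resistant isolates assigned using CLSI breakpoints. Isolates: CA-MRSA (n = 92, positive within 48 h of admission) and DNSSA (n = 7, blood).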

Staphylococcus aureus [10] = assay: Antimicrobial activity against vancomycin intermediate Staphylococcus aureus NRS-18 expressing SCCmec type 2 element by microdilution method; method in brief: as §1
Staphylococcus aureus [11] = assay: Antimicrobial activity against vancomycin intermediate Staphylococcus aureus NRS-26 expressing SCCmec type 2 element by microdilution method; method in brief: as §1
Staphylococcus aureus [12] = assay: Antimicrobial activity against vancomycin intermediate Staphylococcus aureus NRS-404 expressing SCCmec type 2 element by microdilution method; method in brief: as §1
Staphylococcus aureus [13] = assay: Antimicrobial activity against vancomycin intermediate Staphylococcus aureus NRS-23 expressing SCCmec type 2 element by microdilution method; method in brief: as §1
Staphylococcus aureus [14] = assay: Antimicrobial activity against community-acquired methicillin-resistant Staphylococcus aureus by microdilution method; method in brief: as §1
Staphylococcus aureus [15] = assay: Antimicrobial activity against vancomycin intermediate Staphylococcus aureus NRS-51 expressing SCCmec type 2 element by microdilution method; method in brief: as §1
Staphylococcus aureus [16] = assay: Antimicrobial activity against vancomycin resistant Staphylococcus aureus VRS-10 expressing SCCmec type 2 element by microdilution method; method in brief: as §3
Staphylococcus aureus [17] = assay: Antimicrobial activity against vancomycin intermediate Staphylococcus aureus NRS-76 expressing SCCmec type 2 element by microdilution method; method in brief: as §3
Staphylococcus aureus [18] = assay: Antimicrobial activity against vancomycin intermediate Staphylococcus aureus NRS-126 expressing SCCmec type 2 element by microdilution method; method in brief: as §1
Staphylococcus aureus [19] = assay: Antimicrobial activity against vancomycin-resistant Staphylococcus aureus by microdilution method; method in brief: as §3
Staphylococcus aureus [20] = assay: Antimicrobial activity against vancomycin resistant Staphylococcus aureus VRS-5 expressing SCCmec type 2 element by microdilution method; method in brief: as §3
Staphylococcus aureus [21] = assay: Antimicrobial activity against vancomycin intermediate Staphylococcus aureus NRS-68 expressing SCCmec type 2 element by microdilution method; method in brief: as §1
Staphylococcus aureus [22] = assay: Antimicrobial activity against vancomycin intermediate Staphylococcus aureus NRS-3 expressing SCCmec type 2 element by microdilution method; method in brief: as §1
Staphylococcus aureus [23] = assay: Antimicrobial activity against vancomycin intermediate Staphylococcus aureus NRS-27 expressing SCCmec type 2 element by microdilution method; method in brief: as §1
Staphylococcus aureus [24] = assay: Bactericidal activity against vancomycin-resistant Staphylococcus aureus assessed as antibiotic concentration that reduced the number of viable cells by =>99.9% by colony count method; details: Staphylococcus aureus
Method in brief: (§5)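 MBC per CLSI following microdilution in cation-adjusted Mueller-Hinton broth. Defined as the concentration giving ≥99.9% reduction in viable cells, judged from colony counts of the growth control well against Pearson rejection-value tables. CA-MRSA isolates were hospital patients' isolates with positive MRSA culture within 48 h of admission.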

Staphylococcus aureus [25] = assay: Antimicrobial activity against vancomycin resistant Staphylococcus aureus VRS-6 expressing SCCmec type 2 element by microdilution method; method in brief: as §3
Staphylococcus aureus [26] = assay: Antimicrobial activity against vancomycin intermediate Staphylococcus aureus NRS-17 expressing SCCmec type 2 element by microdilution method; method in brief: as §1
Staphylococcus aureus [27] = assay: Antimicrobial activity against vancomycin-intermediate Staphylococcus aureus assessed as resistant isolates by microdilution method; method in brief: as §2
Staphylococcus aureus [28] = assay: Antimicrobial activity against vancomycin intermediate Staphylococcus aureus NRS-73 expressing SCCmec type 4d element by microdilution method; method in brief: as §1
Staphylococcus aureus [29] = assay: Antimicrobial activity against daptomycin-nonsusceptible Staphylococcus aureus by microdilution method; details: Staphylococcus aureus; method in brief: as §1
Staphylococcus aureus [30] = assay: Antimicrobial activity against vancomycin resistant Staphylococcus aureus VRS-3 expressing SCCmec type 4 element by microdilution method; method in brief: as §3
Staphylococcus aureus [31] = assay: Bactericidal activity against vancomycin-intermediate Staphylococcus aureus assessed as antibiotic concentration that reduced the number of viable cells by =>99.9% by colony count method
Method in brief: (§6)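 MBC per CLSI guidelines. It was taken as the antibiotic concentration giving ≥99.9% reduction in viable cells, based on colony counts from the growth control well and rejection values from Pearson's tables.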

Staphylococcus aureus [32] = assay: Bactericidal activity against community-acquired methicillin-resistant Staphylococcus aureus assessed as antibiotic concentration that reduced the number of viable cells by =>99.9% by colony count method; method in brief: as §5
Staphylococcus aureus [33] = assay: Antimicrobial activity against vancomycin intermediate Staphylococcus aureus NRS-402 expressing SCCmec type 2 element by microdilution method; method in brief: as §1
Staphylococcus aureus [34] = assay: Antimicrobial activity against vancomycin resistant Staphylococcus aureus VRS-1 expressing SCCmec type 2 element by microdilution method; method in brief: as §3
Staphylococcus aureus [35] = assay: Antimicrobial activity against vancomycin-resistant Staphylococcus aureus assessed as resistant isolates by microdilution method; method in brief: as §2
Staphylococcus aureus [36] = assay: Antimicrobial activity against vancomycin resistant Staphylococcus aureus VRS-2 expressing SCCmec type 2 element by microdilution method; method in brief: as §3
Staphylococcus aureus [37] = assay: Bactericidal activity against daptomycin-nonsusceptible Staphylococcus aureus assessed as antibiotic concentration that reduced the number of viable cells by =>99.9% by colony count method; method in brief: as §6
Staphylococcus aureus [38] = assay: Antimicrobial activity against daptomycin-nonsusceptible Staphylococcus aureus assessed as resistant isolates by microdilution method; method in brief: as §4
Staphylococcus aureus [39] = assay: Antimicrobial activity against community-acquired methicillin-resistant Staphylococcus aureus assessed as susceptible isolates by microdilution method; method in brief: as §4
Staphylococcus aureus [40] = assay: Antimicrobial activity against daptomycin-nonsusceptible Staphylococcus aureus assessed as susceptible isolates by microdilution method; method in brief: as §4
Staphylococcus aureus [41] = assay: Antimicrobial activity against vancomycin resistant Staphylococcus aureus VRS-8 expressing SCCmec element by microdilution method; method in brief: as §3
Staphylococcus aureus [42] = assay: Antimicrobial activity against vancomycin resistant Staphylococcus aureus VRS-4 expressing SCCmec type 4 element by microdilution method; method in brief: as §3
Staphylococcus aureus [43] = assay: Antimicrobial activity against vancomycin intermediate Staphylococcus aureus NRS-74 expressing SCCmec type 2 element by microdilution method; method in brief: as §1
Staphylococcus aureus [44] = assay: Antimicrobial activity against vancomycin resistant Staphylococcus aureus VRS-9 expressing SCCmec type 2 element by microdilution method; method in brief: as §3
Staphylococcus aureus [45] = assay: Antimicrobial activity against vancomycin intermediate Staphylococcus aureus NRS-118 expressing SCCmec type 1 element by microdilution method; method in brief: as §1
Staphylococcus aureus [46] = assay: Antimicrobial activity against vancomycin resistant Staphylococcus aureus VRS-7 expressing SCCmec element by microdilution method; method in brief: as §3

CCC[C@@H]1C[C@@H](C(=O)N[C@@H]([C@H]2O[C@H](SC)[C@H](O)[C@@H](O)[C@H]2O)[C@H](C)Cl)N(C)C1 [CLINDAMYCIN]
17%: Activity (Staphylococcus aureus [1])
36%: Activity (Staphylococcus aureus [9])
8 µg/mL: MBC50 (Staphylococcus aureus [32])
> 0.12 µg/mL: MBC (Staphylococcus aureus [31]; Staphylococcus aureus)
0%: Activity (Staphylococcus aureus [4])
> 1 µg/mL: MBC (Staphylococcus aureus [32]; Staphylococcus aureus)
83%: Activity (Staphylococcus aureus [27])
64%: Activity (Staphylococcus aureus [39])
0.06 µg/mL: MIC (Staphylococcus aureus [12]) | MIC (Staphylococcus aureus [17]) | MIC (Staphylococcus aureus [26]) | MIC (Staphylococcus aureus [28])
86%: Activity (Staphylococcus aureus [38])
>64 µg/mL: MBC50 (Staphylococcus aureus [31]) | MBC90 (Staphylococcus aureus [31]) | MBC50 (Staphylococcus aureus [37])
100%: Activity (Staphylococcus aureus [35])
> 64 µg/mL: MIC (Staphylococcus aureus [2]) | MIC (Staphylococcus aureus [3]) | MIC (Staphylococcus aureus [5]) | MIC (Staphylococcus aureus [6]) | MIC50 (Staphylococcus aureus [7]) | MIC90 (Staphylococcus aureus [7]) | MIC (Staphylococcus aureus [8]) | MIC (Staphylococcus aureus [10]) | MIC (Staphylococcus aureus [11]) | MIC (Staphylococcus aureus [13]) | MIC90 (Staphylococcus aureus [14]) | MIC (Staphylococcus aureus [15]) | MIC (Staphylococcus aureus [16]) | MIC (Staphylococcus aureus [18]) | MIC (Staphylococcus aureus [19]) | MIC50 (Staphylococcus aureus [19]) | MIC90 (Staphylococcus aureus [19]) | MIC (Staphylococcus aureus [20]) | MIC (Staphylococcus aureus [21]) | MIC (Staphylococcus aureus [22]) | MIC (Staphylococcus aureus [23]) | MBC (Staphylococcus aureus [24]) | MIC (Staphylococcus aureus [25]) | MIC50 (Staphylococcus aureus [29]) | MIC (Staphylococcus aureus [30]) | MIC (Staphylococcus aureus [33]) | MIC (Staphylococcus aureus [34]) | MIC (Staphylococcus aureus [36]) | MIC (Staphylococcus aureus [41]) | MIC (Staphylococcus aureus [42]) | MIC (Staphylococcus aureus [43]) | MIC (Staphylococcus aureus [44]) | MIC (Staphylococcus aureus [45]) | MIC (Staphylococcus aureus [46])
14%: Activity (Staphylococcus aureus [40])
0.12 µg/mL: MIC50 (Staphylococcus aureus [14])
